In ChEMBL document CHEMBL3856214, “Lanostane Triterpenes Isolated from Antrodia heteromorpha and Their Inhibitory Effects on RANKL-Induced Osteoclastogenesis” (J Nat Prod, 2016):

How the values were obtained:
BMDM [1] = test: Inhibition of RANKL-induced C57BL/6 mouse BMDM differentiation into osteoclasts after 4 days in presence of M-CSF by TRAP staining-based light microscopy; format: functional
Outline: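 BMMs (6–8-week-old female C57BL/6 mouse femur/tibia marrow, 3 days with M-CSF 50 ng/mL) seeded at 4 × 10^4/well. Cultured 4 days with M-CSF (50 ng/mL), RANKL (100 ng/mL) and vehicle or compound. Fixed in 10% formalin for 5 min, then TRAP-stained by kit to show TRAP-positive multinucleated osteoclasts.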

[2] = (§1) Inhibition of RANKL-induced C57BL/6 mouse BMDM differentiation into osteoclasts after 4 days in presence of M-CSF by TRAP assay; format: functional; conditions: C57BL/6, BMDM, 96 h
Outline: (§2)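 Bone marrow cells from femurs and tibiae of 6–8-week-old female C57BL/6 mice; after red-cell lysis, 3 days in α-MEM/10% FBS with penicillin-streptomycin and M-CSF (50 ng/mL); adherent cells kept as BMMs. BMMs (4 × 10^4/well) given M-CSF (50 ng/mL) plus RANKL (100 ng/mL) with vehicle or compound, 4 days. TRAP activity of culture supernatant with chromogenic substrate, OD 540 nm.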

BMDM [3] = test: as §1; format: functional; outline: as §2
Mus musculus = species on record: Mus musculus; test: Cytotoxicity against C57BL/6 mouse BMDM assessed as decrease in cell viability at IC50 after 4 days in presence of RANKL/M-CSF by XTT assay; format: toxicity; conditions: 96 h

IC50 [2] [µM]	SMILES	inhibition (BMDM [1])	inhibition (BMDM [3])	Activity (Mus musculus)
7.4	CC1=C(C)[C@@]2(C[C@](C)(O)[C@H]3C[C@H](O)[C@@]4(C)C5=CC[C@H]6C(C)(C)C(=O)[C@H](O)C[C@]6(C)C5=C[C@@H](O2)[C@]34C)OC1=O	Dose-dependent effect	Dose-dependent effect	Non-Toxic
4.5	CC1=C(C)[C@@]2(C[C@](C)(O)[C@H]3C[C@H](O)[C@@]4(C)C5=CC[C@H]6C(C)(C)[C@@H](O)C(=O)C[C@]6(C)C5=C[C@@H](O2)[C@]34C)OC1=O	Dose-dependent effect	Dose-dependent effect	Non-Toxic

SMILES	IC50 [2] [µM]	inhibition (BMDM [1])	inhibition (BMDM [3])	Activity (Mus musculus)
C=C(CC[C@@H](C(=O)O)[C@H]1[C@H](O)C[C@@]2(C)C3=CC[C@H]4C(C)(C)C(=O)CC[C@]4(C)C3=CC[C@]12C)C(C)C [POLYPORENIC ACID B]	4.9	Dose-dependent effect	Dose-dependent effect	Non-Toxic
